Laboratory results taken from ChEMBL document CHEMBL3627626, “6-Substituted Pyrrolo[2,3-d]pyrimidine Thienoyl Regioisomers as Targeted Antifolates for Folate Receptor α and the Proton-Coupled Folate Transporter in Human Tumors” (J Med Chem, 2015).
Calls of active or inactive are those of the source. The calls are words filed in the database; no cut-off is given here.

Key:
R2 = experiment: Cytotoxicity against Chinese hamster R2 cells transfected with empty PCDNA3 assessed as cell growth inhibition after 96 hrs by CellTiter-Blue assay; format: cell-based, Cricetulus griseus
[1] = target: T1, Proton-coupled folate transporter (Homo sapiens) (UniProt Q96NT5); experiment: Binding affinity to human PCFT expressed in Chinese hamster R2/PCFT4 cells assessed as increase in intracellular drug transport at 0.5 uM at 37 degC at pH 5.5 measured over 5 mins in presence of AGF94; format: cell-based
T1 sequence (whole entry): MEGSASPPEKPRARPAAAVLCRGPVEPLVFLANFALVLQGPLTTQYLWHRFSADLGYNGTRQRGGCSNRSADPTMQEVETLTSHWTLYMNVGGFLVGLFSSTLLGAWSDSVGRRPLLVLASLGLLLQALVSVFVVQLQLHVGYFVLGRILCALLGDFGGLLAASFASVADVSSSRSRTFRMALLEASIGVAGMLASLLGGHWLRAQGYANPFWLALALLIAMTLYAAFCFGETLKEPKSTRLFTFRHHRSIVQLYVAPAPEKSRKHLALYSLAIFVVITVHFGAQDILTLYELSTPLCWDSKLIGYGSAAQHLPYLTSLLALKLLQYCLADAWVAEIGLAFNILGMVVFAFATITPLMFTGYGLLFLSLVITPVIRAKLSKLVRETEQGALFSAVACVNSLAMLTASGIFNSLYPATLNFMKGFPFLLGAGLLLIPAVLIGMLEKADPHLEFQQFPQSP

[2] = target: T2, Trifunctional purine biosynthetic protein adenosine-3 (Homo sapiens, UniProt P22102); experiment: Inhibition of GARFTase in human KB cells expressing FRalpha/PCFT/RFC assessed as incorporation of [14C(U)]-glycine into [14C]-formyl GAR preincubated for 1 hr followed by azaserine, L-glutamine, 14C(U)]-glycine addition measured after 16 hrs; format: cell-based
T2 sequence (P22102 whole entry): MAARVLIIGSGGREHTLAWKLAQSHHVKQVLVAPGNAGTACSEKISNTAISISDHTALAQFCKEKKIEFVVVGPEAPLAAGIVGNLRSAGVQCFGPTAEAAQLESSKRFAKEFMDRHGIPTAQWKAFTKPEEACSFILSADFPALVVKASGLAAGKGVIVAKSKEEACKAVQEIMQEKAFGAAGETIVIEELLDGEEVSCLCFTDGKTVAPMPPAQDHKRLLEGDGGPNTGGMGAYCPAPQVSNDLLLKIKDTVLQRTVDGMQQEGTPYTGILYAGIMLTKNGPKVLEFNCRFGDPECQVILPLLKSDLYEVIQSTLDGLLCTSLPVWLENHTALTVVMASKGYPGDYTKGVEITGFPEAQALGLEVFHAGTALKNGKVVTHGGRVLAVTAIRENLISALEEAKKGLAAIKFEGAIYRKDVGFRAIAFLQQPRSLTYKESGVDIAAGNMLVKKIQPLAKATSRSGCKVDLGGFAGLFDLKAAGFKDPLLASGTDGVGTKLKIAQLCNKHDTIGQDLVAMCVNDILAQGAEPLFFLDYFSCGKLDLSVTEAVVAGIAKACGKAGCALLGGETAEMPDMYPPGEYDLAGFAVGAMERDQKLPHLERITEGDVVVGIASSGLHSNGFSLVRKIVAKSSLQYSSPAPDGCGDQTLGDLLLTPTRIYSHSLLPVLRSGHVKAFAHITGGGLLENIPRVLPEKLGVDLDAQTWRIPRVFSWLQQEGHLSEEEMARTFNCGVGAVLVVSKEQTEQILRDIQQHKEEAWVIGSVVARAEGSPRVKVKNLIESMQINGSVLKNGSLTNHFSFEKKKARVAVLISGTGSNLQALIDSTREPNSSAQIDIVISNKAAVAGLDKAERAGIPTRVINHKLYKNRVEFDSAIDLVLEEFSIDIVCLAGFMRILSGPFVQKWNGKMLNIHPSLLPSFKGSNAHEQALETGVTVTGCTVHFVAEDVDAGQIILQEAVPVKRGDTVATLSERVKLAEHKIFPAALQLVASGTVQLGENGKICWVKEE
In short: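 In situ assay in KB cells. Cells were exposed to a range of drug concentrations with [14C]glycine for 16 h under proliferation-assay conditions, with azaserine present. Radiolabelled metabolites were extracted and separated on anion exchange columns, and [14C]formyl GAR quantified. Mean ±SE of three experiments.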

[3] = target: T1, Proton-coupled folate transporter (Homo sapiens); experiment: Binding affinity to human PCFT expressed in Chinese hamster R2/PCFT4 cells assessed as intracellular drug transport rate at 37 degC at pH 5.5 measured over 2 mins by Lineweaver-Burk plot analysis; format: cell-based
In short: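 R2/PCFT4 CHO cells were grown as monolayers, transferred to spinner flasks, and used as suspensions (5–10 × 10⁷ cells). Uptake was quenched with ice-cold DPBS and cells were NaOH-solubilized. Results are pmol/mg protein; Kt and Vmax come from Lineweaver–Burke plots.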

[4] = target: Folate receptor alpha (Homo sapiens) (UniProt P15328); experiment: Displacement of [3H]-folic acid from human FRalpha expressed in Chinese hamster RT16 cells after 15 mins relative to folic acid; format: cell-based
In short: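 Competitive binding to surface folate receptor on RT16 (FRα) or D4 (FRβ) CHO cells. Cells were acid-washed (pH 3.5) to strip bound folate, then incubated in HEPES-buffered saline pH 7.4 with 50 nM [3H]folic acid plus unlabeled ligand (0–1000 nM) for 15 min at 0 °C. Bound label was normalised to protein. Affinity is the inverse molar ratio for 50% displacement, with folic acid set to 1. Mean of 4–10 experiments ±SE.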

SK-OV-3 [5] = experiment: Antitumor activity against human SKOV3 cells expressing RFC/PCFT/FRalpha xenografted in folate-replete diet fed NCR SCID mouse assessed as tumor growth inhibition at 16 mg/kg, iv administered every 4 days on day 3, 7, 11 measured on day 21 relative to control; format: functional
In short: (§1)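 Ten-week-old female NCR SCID mice, fed a folate-deficient or standard folate-replete diet, were implanted subcutaneously and bilaterally with SKOV3 tumour fragments. Randomised at 5 mice/group. Dosed intravenously, 0.2 mL per injection, in 5% ethanol/1% Tween-80/0.5% NaHCO3 in water at pH 6.5, on days 3, 7 and 11. Tumours measured twice weekly and mice weighed daily. T/C taken on day 21; growth delay and log cell kill also reported.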

RT16 = experiment: Selectivity ratio of IC50 for human RFC expressed in Chinese hamster PC43-10 cells assessed as cell growth inhibition to IC50 for human FRalpha expressed in Chinese hamster RT16 cells assessed as cell growth inhibition; format: cell-based
SK-OV-3 [6] = experiment: Antitumor activity against human SKOV3 cells expressing RFC/PCFT/FRalpha xenografted in folate-deficient diet fed NCR SCID mouse assessed as tumor growth inhibition at 16 mg/kg, iv administered every 4 days on day 3, 7, 11 measured on day 21 relative to control; format: functional; in short: as §1
[7] = target: T1, Proton-coupled folate transporter (Homo sapiens); experiment: Binding affinity to human PCFT expressed in Chinese hamster R2/PCFT4 cells assessed as cell growth inhibition after 96 hrs by CellTiter-Blue assay in presence of 200 nM folic acid; format: cell-based
In short: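 Human-PCFT-transfected R2 CHO cells, precultured with G418, were plated at ~2500–5000 cells/well across a range of drug concentrations. Medium was folate-free RPMI 1640 (pH 7.2) with 25 nM LCV and 10% dialyzed FBS. Parallel wells received 200 nM folic acid. Incubated up to 96 h, then read with CellTiter Blue fluorescence (ex 560/em 590 nm).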

Folate receptor alpha (Homo sapiens), sequence (P15328 25-234 limits assumed): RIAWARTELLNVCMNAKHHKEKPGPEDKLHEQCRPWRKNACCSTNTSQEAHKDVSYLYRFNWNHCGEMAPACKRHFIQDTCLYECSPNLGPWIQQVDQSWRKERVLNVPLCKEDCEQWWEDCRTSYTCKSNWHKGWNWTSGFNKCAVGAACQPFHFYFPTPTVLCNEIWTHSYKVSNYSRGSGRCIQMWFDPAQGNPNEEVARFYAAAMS

Nc1nc2[nH]c(CCCc3cc(C(=O)N[C@@H](CCC(=O)O)C(=O)O)cs3)cc2c(=O)[nH]1
IC50 (R2): > 1000 nM | Activity [1]: inactive | IC50 [2]: 2.6 nM | K [3]: 0.22 µM | Activity [4]: 60% | T/C (SK-OV-3 [5]): 69% | Ratio IC50 (RT16): 610 | T/C (SK-OV-3 [6]): 15% | Activity [7]: Active
